In brackets after ≈: the same amount, converted by molar mass.
What was measured:
Rattus norvegicus [1] = assay: Tested for hypolipidemic activity in male rats, cholesterol was determined in serum at 10 mg/kg; assay type: functional
In short: (§1)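 Groups of eight male Wistar rats (200–230 g) dosed orally in PEG 400, either daily for 7 days (killed 24 h after the last dose) or for 4 days with a second dose on day 4 (killed 16 h later). Fasted 16 h. Paired sera pooled, lipoproteins separated by ultracentrifugation (1.006 and 1.040 g/cm³), HDL taken as the infranatant. Cholesterol measured enzymatically; % vs vehicle, mean ± SEM of four pools.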

Rattus norvegicus [2] = assay: Hypolipidemic activity was determined in male rats, and high-density lipoprotein level was determined at 10 mg/kg; assay type: functional
In short: (§2)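 Male Wistar rats (200–230 g), eight per group, were dosed orally in PEG 400 at 8 a.m. for 4 days, plus a second dose at 4 p.m. on day 4. Rats were fasted 16 h and killed 16 h after the last dose. Sera from pairs of rats were pooled. LDL (up to 1.040 g/cm³) was separated by ultracentrifugation and the HDL infranatant taken. Cholesterol was measured enzymatically. Results are % versus vehicle control, mean ± SEM of four pools, Student's t test.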

Staphylococcus aureus = assay: Antibacterial activity against Staphylococcus aureus 10B; assay type: functional
In short: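 Agar dilution on DST agar with 2-fold drug dilutions. Inoculum of 10⁴ viable S. aureus 10B was taken from liquid-nitrogen stock, thawed 30 min and not subcultured. It was applied by multipoint replicator and incubated overnight at 37 °C. MIC is the lowest concentration inhibiting growth relative to control cultures.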

Rattus norvegicus [3] = assay: Hypolipidemic activity was determined in male rats, and low-density lipoprotein level was determined at 10 mg/kg; assay type: functional; in short: as §2
Rattus norvegicus [4] = assay: Hypolipidemic activity was determined in male rats, and high-density lipoprotein level was determined at 20 mg/kg; assay type: functional; in short: as §2
Rattus norvegicus [5] = assay: Tested for hypolipidemic activity in male rats, cholesterol was determined in serum at 20 mg/kg; assay type: functional; in short: as §1
Rattus norvegicus [6] = assay: Hypolipidemic activity was determined in male rats, and low-density lipoprotein level was determined at 20 mg/kg; assay type: functional; in short: as §2
[7] = Inhibitory activity against RNA polymerase was determined; parameters: species or system Escherichia coli
In short: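 E. coli DNA-dependent RNA polymerase inhibition measured in vitro on ether-extracted, permeabilized E. coli cells.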

Rattus norvegicus [8] = assay: Hypolipidemic activity was determined in male rats, and low-density lipoprotein level was determined at 50 mg/kg; assay type: functional; in short: as §2
Rattus norvegicus [9] = assay: Hypolipidemic activity was determined in male rats, and high-density lipoprotein level was determined at 50 mg/kg; assay type: functional; in short: as §2
Rattus norvegicus [10] = assay: Tested for hypolipidemic activity in male rats, cholesterol was determined in serum at 50 mg/kg; assay type: functional; in short: as §1

Row | SMILES | Activity (Rattus norvegicus [1]) [%] | Activity (Rattus norvegicus [2]) [%] | MIC (Staphylococcus aureus) [µg/mL] | Activity (Rattus norvegicus [3]) [%] | Activity (Rattus norvegicus [4]) [%] | Activity (Rattus norvegicus [5]) [%] | Activity (Rattus norvegicus [6]) [%] | IC50 [7] [µg/mL] | Activity (Rattus norvegicus [8]) [%] | Activity (Rattus norvegicus [9]) [%] | Activity (Rattus norvegicus [10]) [%]
1 | COC1/C=C/OC2(C)Oc3c(C)c(O)c4c(O)c(c(N5CCN(Cc6c(C)cc(C)cc6C)CC5)c(O)c4c3C2=O)NC(=O)/C(C)=C\C=C\C(C)C2OC(C)(C)OC(C2C)C(C)C(OC(C)=O)C1C (stereo not given) | -14 | -27 | 8 (≈ 8.38 µM) | -6 |  |  |  |  |  |  | 
2 | CCOC(=O)C1CCN(c2c3c(O)c4c(O)c(C)c5c(c4c2O)C(=O)C(C)(O/C=C/C(OC)C(C)C(OC(C)=O)C(C)C(O)C(C)C(O)C(C)/C=C/C=C(/C)C(=O)N3)O5)CC1 (stereo not given) |  |  | < 0.1 |  | -16 | -16 | 5 |  |  |  | 
3 | COC1/C=C/OC2(C)Oc3c(C)c(O)c4c(O)c(c(N5CCN(Cc6ccc(C(C)(C)C)cc6)CC5)c(O)c4c3C2=O)NC(=O)/C(C)=C\C=C\C(C)C(O)C(C)C(O)C(C)C(OC(C)=O)C1C (stereo not given) |  |  | 0.5 (≈ 0.539 µM) |  | -71 | -70 | -70 |  |  |  | 
4 | COC1/C=C/OC2(C)Oc3c(C)c(O)c4c(O)c(c(N5CCC(=O)CC5)c(O)c4c3C2=O)NC(=O)/C(C)=C\C=C\C(C)C(O)C(C)C(O)C(C)C(OC(C)=O)C1C (stereo not given) |  |  | < 0.1 |  | -9 | 1 | 53 |  |  |  | 
5 | CC(=O)OC1C(C)C2/C=C/OC3(C)Oc4c(C)c(O)c5c(O)c(c(N6CCN(Cc7c(C)cc(C)cc7C)CC6)c(O)c5c4C3=O)NC(=O)/C(C)=C\C=C\C(C)C(O)C(C)C(O2)C1C (stereo not given) | 0 | -4 | > 128 | -9 |  |  |  | > 100 |  |  | 
6 | COC1/C=C/OC2(C)Oc3c(C)c(O)c4c(O)c(c(N5CCC(C(N)=O)CC5)c(O)c4c3C2=O)NC(=O)/C(C)=C\C=C\C(C)C(O)C(C)C(O)C(C)C(OC(C)=O)C1C (stereo not given) |  |  | < 0.1 |  | -6 | -9 | 11 |  |  |  | 
7 | COC1/C=C/OC2(C)Oc3c(C)c(O)c4c(O)c(c(N5CCCCC5)c(O)c4c3C2=O)NC(=O)/C(C)=C\C=C\C(C)C(O)C(C)C(O)C(C)C(OC(C)=O)C1C (stereo not given) |  |  | < 0.1 |  | -36 | -32 | -19 |  |  |  | 
8 | COC1/C=C/OC2(C)Oc3c(C)c(O)c4c(O)c(c(N5CCC(C)CC5)c(O)c4c3C2=O)NC(=O)/C(C)=C\C=C\C(C)C(O)C(C)C(O)C(C)C(OC(C)=O)C1C (stereo not given) |  |  | < 0.1 |  | -30 | -23 | 23 |  |  |  | 
9 | COC1/C=C/OC2(C)Oc3c(C)c(O)c4c(O)c(c(N5CCC(C(C)C)CC5)c(O)c4c3C2=O)NC(=O)/C(C)=C\C=C\C(C)C(O)C(C)C(O)C(C)C(OC(C)=O)C1C (stereo not given) |  |  | < 0.1 |  | -61 | -61 | -54 |  |  |  | 
10 | COC1/C=C/OC2(C)Oc3c(C)c(O)c4c(O)c(c(N5CCC(C6CCCC6)CC5)c(O)c4c3C2=O)NC(=O)/C(C)=C\C=C\C(C)C(O)C(C)C(O)C(C)C(OC(C)=O)C1C (stereo not given) |  |  | < 0.1 |  | -40 | -42 | -41 |  |  |  | 
11 | COC1/C=C/OC2(C)Oc3c(C)c(O)c4c(O)c(c(N5CCN(Cc6c(C)cc(C)cc6C)CC5)c(O)c4c3C2=O)NC(=O)/C(C)=C\C=C\C(C)C(OC(C)=O)C(C)C(OC(C)=O)C(C)C(OC(C)=O)C1C (stereo not given) | -24 | -24 | 4 (≈ 4.01 µM) | -19 |  |  |  |  |  |  | 
12 | COC1/C=C/OC2(C)Oc3c(C)c(O)c4c(O)c(c(N5CCC(O)CC5)c(O)c4c3C2=O)NC(=O)/C(C)=C\C=C\C(C)C(O)C(C)C(O)C(C)C(OC(C)=O)C1C (stereo not given) |  |  | < 0.1 |  | -3 | 0 | 13 |  |  |  | 
13 | COC1/C=C/OC2(C)Oc3c(C)c(O)c4c(O)c(c(N5CCC(CO)CC5)c(O)c4c3C2=O)NC(=O)/C(C)=C\C=C\C(C)C(O)C(C)C(O)C(C)C(OC(C)=O)C1C (stereo not given) |  |  | < 0.1 |  | -10 | -14 | -7 |  |  |  | 
14 | COC1/C=C/OC2(C)Oc3c(C)c(O)c4c(O)c(c(N5CCN(Cc6c(C)cc(C)cc6C)CC5)c(O)c4c3C2=O)NC(=O)C(C)CCCC(C)C(O)C(C)C(O)C(C)C(OC(C)=O)C1C (stereo not given) | -40 | -36 | 0.2 (≈ 0.218 µM) | -59 |  |  |  | 6.5 (≈ 7.08 µM) |  |  | 
15 | CCC1CCN(c2c3c(O)c4c(O)c(C)c5c(c4c2O)C(=O)C(C)(O/C=C/C(OC)C(C)C(OC(C)=O)C(C)C(O)C(C)C(O)C(C)/C=C/C=C(/C)C(=O)N3)O5)CC1 (stereo not given) |  |  | < 0.1 |  | -61 | -57 | -51 |  |  |  | 
16 | CCCCCCCCCCCCN1CCN(c2c3c(O)c4c(O)c(C)c5c(c4c2O)C(=O)C(C)(O/C=C/C(OC)C(C)C(OC(C)=O)C(C)C(O)C(C)C(O)C(C)/C=C/C=C(/C)C(=O)N3)O5)CC1 (stereo not given) |  |  | 0.15 (≈ 0.158 µM) |  | -53 | -56 | -68 |  |  |  | 
17 | COC1/C=C/OC2(C)Oc3c(C)c(O)c4c(O)c(c(N5CCN(Cc6c(C)cc(C)cc6C)CC5)c(O)c4c3C2=O)NC(=O)/C(C)=C\C=C\C(C)C(O)C(C)C(=O)C(C)C(OC(C)=O)C1C (stereo not given) | -18 | -23 | 2 (≈ 2.19 µM) | -1 |  |  |  |  |  |  | 
18 | COC1CCOC2(C)Oc3c(C)c(O)c4c(O)c(c(N5CCN(Cc6c(C)cc(C)cc6C)CC5)c(O)c4c3C2=O)NC(=O)C(C)CCCC(C)C(O)C(C)C(O)C(C)C(OC(C)=O)C1C (stereo not given) | -30 | -27 | 2 (≈ 2.17 µM) | -32 |  |  |  | 8 (≈ 8.69 µM) |  |  | 
19 | COC1/C=C/OC2(C)Oc3c(C)c(O)c4c(O)c(c(N5CCC(Cc6ccccc6)CC5)c(O)c4c3C2=O)NC(=O)/C(C)=C\C=C\C(C)C(O)C(C)C(O)C(C)C(OC(C)=O)C1C (stereo not given) |  |  | 0.04 (≈ 0.0459 µM) |  | -51 | -53 | -66 |  |  |  | 
20 | COC1/C=C/OC2(C)Oc3c(C)c(O)c4c(O)c(c(N5CCN(Cc6c(C)cc(C)cc6C)CC5)c(O)c4c3C2=O)NC(=O)/C(C)=C\C=C\C(C)C(=O)C(C)C(O)C(C)C(OC(C)=O)C1C (stereo not given) | -11 | -15 | 64 (≈ 70.2 µM) | 1 |  |  |  |  |  |  | 
21 | COC1/C=C/OC2(C)Oc3c(C)c(O)c4c(O)c(c(C=NN5CCN6CCCCC6C5)c(O)c4c3C2=O)NC(=O)/C(C)=C\C=C\C(C)C(O)C(C)C(O)C(C)C(OC(C)=O)C1C (stereo not given) |  |  | 0.005 (≈ 0.00579 µM) |  |  |  |  |  | -27 | -53 | -49
22 | COC1/C=C/OC2(C)Oc3c(C)c(OC(=O)C(C)(C)C)c4c(c3C2=O)C(=O)C(N2CCN(Cc3c(C)cc(C)cc3C)CC2)=C(NC(=O)/C(C)=C\C=C\C(C)C(O)C(C)C(O)C(C)C(OC(C)=O)C1C)C4=O (stereo not given) |  |  | 0.5 (≈ 0.502 µM) |  | -53 | -48 | -32 |  |  |  | 
23 | COC1/C=C/OC2(C)Oc3c(C)c(O)c4c(O)c(c(N5CCC(CC6CCCCC6)CC5)c(O)c4c3C2=O)NC(=O)/C(C)=C\C=C\C(C)C(O)C(C)C(O)C(C)C(OC(C)=O)C1C (stereo not given) |  |  | 1 (≈ 1.14 µM) |  | -67 | -62 | -31 |  |  |  | 
24 | CO[C@H]1/C=C/O[C@@]2(C)Oc3c(C)c(O)c4c(O)c(cc(O)c4c3C2=O)NC(=O)/C(C)=C\C=C\[C@H](C)[C@H](O)[C@@H](C)[C@@H](O)[C@@H](C)[C@H](OC(C)=O)[C@@H]1C [RIFAMYCIN] |  |  | 0.001 (≈ 0.00143 µM) |  |  |  |  |  | 21 | 1 | 4
25 | COC1/C=C/OC2(C)Oc3c(C)c(O)c4c(O)c(c(N5CCC(C(C)(C)C)CC5)c(O)c4c3C2=O)NC(=O)/C(C)=C\C=C\C(C)C(O)C(C)C(O)C(C)C(OC(C)=O)C1C (stereo not given) |  |  | < 0.1 |  | -48 | -51 | -52 |  |  |  | 
26 | Cc1cc(C)c(CN2CCNCC2)c(C)c1 |  |  | 128 (≈ 586 µM) |  |  |  |  |  | 0 | -5 | -7
27 | COC1/C=C/OC2(C)Oc3c(C)c(O)c4c(O)c(c(N5CCN(CC(C)C)CC5)c(O)c4c3C2=O)NC(=O)/C(C)=C\C=C\C(C)C(O)C(C)C(O)C(C)C(OC(C)=O)C1C (stereo not given) |  |  | 0.005 (≈ 0.00597 µM) |  |  |  |  |  | -64 | -60 | -50
28 | COC1/C=C/OC2(C)Oc3c(C)c(O)c4c(O)c(c(N5CCN(Cc6ccccc6)CC5)c(O)c4c3C2=O)NC(=O)/C(C)=C\C=C\C(C)C(O)C(C)C(O)C(C)C(OC(C)=O)C1C (stereo not given) |  |  | 0.004 (≈ 0.00459 µM) |  |  |  |  |  | -56 | -36 | -29

Source: ChEMBL document CHEMBL1125042, “Hypolipidemic activity of rifamycin derivatives” (J Med Chem, 1990)
